Compound activity as filed in PubChem BioAssay.
Most compounds without a hit are left out; they make up all but 2.9% or so of the library.
S100A4 inh HTS: inhibitors of S100A4-myosin IIA peptide binding, primary screen, biochemical, fluorescence polarization, TAMRA-MyoIIA peptide | hit rate 0.14% among 360,000 | inhibition, % at 10.7 µM | Protein S100-A4 (Homo sapiens), P26447 | AID 652163, 2013;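 active means mean inhibition of at least 70% across replicates, with every replicate also reaching that level; inconclusive means mean inhibition reaches 70% but some replicates fall short; inactive means mean inhibition below 70%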
Target sequence (P26447 whole entry, looked up): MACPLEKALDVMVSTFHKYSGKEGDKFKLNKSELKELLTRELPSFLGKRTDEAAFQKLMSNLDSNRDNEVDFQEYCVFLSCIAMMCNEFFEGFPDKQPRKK
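Compound dosing: one dose per compound; test system: human S100A4 monomer with TAMRA-labelled myosin IIA peptide; probe or stimulus: TAMRA-labelled myosin IIA heavy-chain peptide probe, 5 nM; medium: HEPES buffer with Ca2+, pH 7.2; schedule: 5 min incubation before reading; benchmarks: neutral control DMSO, positive control TFP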
SIRT5 block: SIRT5 desuccinylase inhibitors, primary screen, biochemical, fluorescence imaging, single point, set 5; NAD-dependent protein deacylase sirtuin-5, mitochondrial (Homo sapiens), Q9NXA8; Purified SirT5, succinyl-peptide AMC, trypsin-coupled fluorescence; inhibition, % at 15 µM; hit rate 1.1% among 330,000; in the data active means inhibition above about 15%; inconclusive means no clear call, values can overlap the other calls
Target sequence (Q9NXA8 whole entry, looked up): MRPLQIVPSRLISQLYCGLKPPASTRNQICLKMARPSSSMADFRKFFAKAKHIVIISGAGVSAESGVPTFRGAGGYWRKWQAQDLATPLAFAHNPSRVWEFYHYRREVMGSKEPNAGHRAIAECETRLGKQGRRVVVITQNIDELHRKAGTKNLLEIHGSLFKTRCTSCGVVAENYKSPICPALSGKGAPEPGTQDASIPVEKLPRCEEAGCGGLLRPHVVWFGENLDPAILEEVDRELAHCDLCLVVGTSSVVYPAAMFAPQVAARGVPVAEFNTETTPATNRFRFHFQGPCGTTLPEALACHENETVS
Statin myotox sup: suppressors of statin myotoxicity in C2C12 myotubes, primary screen, cell-based, single point, plate reader. C2C12 myotubes + simvastatin, ATP luminescence, 48 h; scaled: DMSO 0, geranylgeraniol control 100. rescue of ATP level, % at 7.49 µM. hit rate 0.78% among 330,000. AID 602340, 2012;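 active means mean ATP rescue above about 67%, or every replicate alone reaching that limit, limit read from the data, passing the limit was not always enough; inconclusive means no clear call, values can overlap the other calls; inactive means mean under the limit and some replicate under it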;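 further: myotubes were challenged with 10 µM simvastatin during compound exposure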
PGC1a acetyl inh: inhibitors of PGC1a acetylation signal, primary screen, cell-based, U2OS, AlphaScreen, inhibitor mode. hit rate 0.17% among 350,000. inhibition, % at 15.6 µM. AID 651687, 2012. AlphaScreen anti-acetyl-lysine; with virally co-expressed GCN5 acetyltransferase;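 active means every replicate shows inhibition of at least 40%; inconclusive means mean inhibition at least 40% but some replicate below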;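 further: 0% = neutral control wells and 100% = positive control wells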
DENV2 CPE: inhibitors of DENV2 cytopathic effect, primary screen, cell-based, plate reader, single concentration | DENV2-infected cells, cytopathic effect rescue | CPE inhibition, % at 9.99 µM | hit rate 1.7% among 350,000; in the data active means CPE inhibition above about 20%, passing the limit was not always enough; inconclusive means no clear call, values can overlap the other calls; tested in BHK-21 cells;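 further: 0% = median of neutral control wells and 100% = median of positive control wells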
Active calls of the source: *; ? = inconclusive; · = no result shown.

SMILES	S100A4 inh HTS	SIRT5 block	Statin myotox sup	PGC1a acetyl inh	DENV2 CPE
O=C(C[C@H]1C=C[C@@H](NC(=O)Cc2ccccn2)[C@@H](CO)O1)NCCc1ccccc1	7	-3	·	2	11
C[C@H]1CN([C@@H](C)CO)C(=O)c2cc(NC(=O)C3CC3)ccc2O[C@H]1CN(C)Cc1ccc(C(F)(F)F)cc1	-1	4	-28	5	27*
C/C=C/c1cnc2c(c1)C(=O)N([C@H](C)CO)C[C@@H](C)[C@H](CN(C)Cc1cncnc1)O2	4	-4	-9	-10	-2
COc1ccc(CN(C)C[C@@H]2Oc3c(NC(=O)Nc4ccc(F)cc4)cccc3C(=O)N([C@@H](C)CO)C[C@@H]2C)cc1	4	5	28	-1	?
CC(C)C#Cc1cnc2c(c1)C(=O)N([C@@H](C)CO)C[C@@H](C)[C@@H](CN(C)C(=O)CC1CC1)O2	-21	1	·	·	-4
Cc1cc(C)nc(N2CCC(C(=O)NCCc3ccc(Cl)cc3)CC2)n1	15	15*	18	3	0
Cc1ccc(S(=O)(=O)Nc2cccc3c2O[C@@H](CN(C)S(=O)(=O)c2ccc(Cl)cc2)[C@@H](C)CN([C@H](C)CO)C3=O)cc1	-35	9	·	4	-2
COCC(=O)N1CCCCN2[C@H](C1)[C@@H](c1ccc(C#Cc3cccnc3)cc1)[C@@H]2CO	-12	-13	·	-4	23*
COC(=O)C[C@H]1CC[C@@H]2[C@@H](COc3ccc(NC(=O)c4cccc(Cl)c4)cc3C(=O)N2C)O1	7	16*	10	·	-2
C[C@@H]1CN([C@H](C)CO)C(=O)Cc2cc(NC(=O)CCN3CCOCC3)ccc2O[C@@H]1CN(C)Cc1ccc2c(c1)OCO2	14	·	-8	5	-3
O=C(c1ccc(F)cc1)N1CC(=O)N2[C@H](C1)[C@H](c1ccc(-c3ccccc3)cc1)[C@@H]2CO	10	0	·	-12	-5
C[C@H](CO)N1C[C@H](C)[C@H](CN(C)C(=O)Nc2ccc3c(c2)OCO3)Oc2ccc(NC(=O)Cc3cn(C)c4ccccc34)cc2C1=O	0	-5	26	-10	-5
O=C(C[C@H]1C[C@@H]2c3cc(NC(=O)C4CCOCC4)ccc3O[C@@H]2[C@H](CO)O1)NCCN1CCCCC1	115*	0	-1	-1	-6
COc1ccc(C#Cc2ccc3c(c2)[C@@H]2[C@@H](CCN2C(=O)C2CCC2)[C@H](CO)N3)cc1	6	17*	·	-12	-7
C[C@@H]1CN([C@H](C)CO)C(=O)c2cccc(NC(=O)Nc3ccccc3)c2O[C@H]1CN(C)S(=O)(=O)c1ccccc1	-5	0	-17	-3	-5
COc1cccc(C(=O)NCC2(c3ccccc3)CCCC2)c1	-6	2	18	·	0
N[C@@H]1CC[C@@H](CCn2cc(C3CCCCC3)nn2)O[C@H]1CO	-4	-2	0	12	?
C[C@@H]1CN([C@@H](C)CO)C(=O)c2cc(C#CC(C)(C)O)cnc2O[C@H]1CN(C)C(=O)C1CCC1	18	-2	-5	-1	-4
CC(C)(C)c1ccc(C(=O)NCCN2CCOCC2)cc1	-5	-6	·	65*	9
N#Cc1cc2c(nc1SCC(=O)N1CCCCC1)CCCCC2	·	·	117*	-3	·
CCCNC(=O)N[C@H]1CC[C@@H](CCn2cc(C3CC3)nn2)O[C@@H]1CO	4	1	3	-5	4
COc1ccc(NC(=O)Nc2ccc3c(c2)CC(=O)N([C@@H](C)CO)C[C@H](C)[C@H](CN(C)C(=O)Nc2ccccc2)O3)cc1	6	-2	-2	-5	?
COc1ccc(-n2nc3cc(C)c(N)c(Br)c3n2)cc1	·	·	129*	-5	·
CCCC(=O)Nc1ccc2c(c1)OC[C@@H](C)N(CCC(F)(F)F)C[C@H](C)[C@H](OC)CN(C)C2=O	-1	4	11	13	7
CO[C@@H]1CN(C)C(=O)c2cc(NC(C)=O)ccc2OC[C@@H](C)N(Cc2ccccn2)C[C@H]1C	4	0	4	11	-7
SMILES	S100A4 inh HTS	SIRT5 block	Statin myotox sup	PGC1a acetyl inh	DENV2 CPE
CC(C)NC(=O)N(C)C[C@@H]1Oc2cc(-c3ccncc3)ccc2S(=O)(=O)N([C@@H](C)CO)C[C@@H]1C	2	7	-3	8	-13
Cc1noc(C)c1NC(=O)N(C)C[C@H]1OCCCC[C@@H](C)Oc2ccc(NC(=O)Nc3cccc4ccccc34)cc2C(=O)N([C@@H](C)CO)C[C@H]1C	·	·	·	20	-3
COc1cc(C=C2C(=O)C=CC2=O)ccc1O	0	28*	·	·	-2
CCOC(=O)C1(Cc2ccccc2C)CCCN(C(=O)c2cc(C3CC3)[nH]n2)C1 (stereo unspecified)	-16	-5	5	-1	26*
COc1cc(-c2nc3ccc4ccccc4c3c3c2CCC3)cc(OC)c1OC	·	·	94*	-8	·
Cc1cccc(N2C(=O)N3[C@H](c4ccc(Br)cc4)[C@@H]4C(=O)N(C(C)(C)C)C(=O)[C@@H]4[C@]3(C)C2=O)c1	1	-1	-2	-15	26*
O=C(c1ccccc1)c1coc2ccc(O)c(Cl)c12	7	22*	-6	16	·
C[C@@H]1CN([C@@H](C)CO)C(=O)c2cc(-c3ccc(F)cc3)cnc2O[C@H]1CN(C)CC1CCCC1	4	-2	-23	-12	54*
O=C(CCC(=O)N1CCN(S(=O)(=O)c2ccc(Cl)cc2)CC1)Nc1cccc(Br)c1	-2	·	72*	3	-6
CNC(=O)C[C@H]1CC[C@H]2[C@H](COc3ccc(NC(=O)c4ccc(OC)cc4)cc3C(=O)N2C)O1	-5	-2	-5	0	10
CN(C)C(=O)C[C@@H]1CC[C@H](NC(=O)C2CCC2)[C@H](CO)O1	16	2	-6	-3	0
COc1cc(/C=C/c2cccc[n+]2C)ccc1OCC(=O)Nc1cccc(Cl)c1	-4	-1	13	-5	25*
C[C@H]1CN([C@@H](C)CO)S(=O)(=O)c2ccc(/C=C/c3ccccc3)cc2O[C@H]1CN(C)C(=O)NC1CCCC1	-7	19*	24	2	?
Cc1cccc(-c2ccc([C@@H]3[C@@H](CO)N4CCCCN(S(=O)(=O)c5cccc(C)c5)C[C@H]34)cc2)c1	4	8	·	6	-7
Cc1ccc(-n2cccc2C(=S)N=P(N(C)C)(N(C)C)N(C)C)cc1	·	·	-260	85*	·
